Assay results: ChEMBL document CHEMBL1124584, “Effect of triphenylacrylonitrile derivatives on estradiol-receptor binding and on human breast cancer cell growth” (J Med Chem, 1989)

Key:
MCF7 [1] = assay: Percent of inhibitory activity versus 0.1 nm […] against proliferation of MCF-7 cells.; type: functional, Homo sapiens
In short: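 Same MCF-7 pre-culture in steroid-depleted phenol-red-free medium, seeded at 10000 cells/well. Cells grew with 0.1 nM E2 plus various compound concentrations, medium renewed every 2 days, for 8 days. DNA was measured in triplicate wells, as % DNA relative to E2 alone. % antagonist = (E2−TPE)/(E2−control)×100, from the IC50 or the response at 10^-6 M.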

MCF7 [2] = assay: Percent of inhibitory activity against proliferation of MCF-7 cells in presence of 10e-6 M concentration of […] (E2).; type: functional, Homo sapiens
In short: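 Cytotoxicity assay: MCF-7 cells were seeded at 20000/well in phenol-red-free medium with 5% DCC-treated FCS and exposed to compound (3–10 µM) plus 1 µM E2 for 6 days. Medium was renewed every 2 days. DNA content was read in triplicate wells as % of 1 µM E2 alone. Values are given as the IC30 and as % inhibition at 10^-5 M.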

MCF7 [3] = assay: In vitro inhibition of MCF-7 cell proliferation compared to 0.1 nM [3H]-estradiol.; type: functional, cell-based; details: Homo sapiens
BT-20 [4] = assay: Percent of inhibitory activity against proliferation of BT-20 cells in presence of TPE at 10e-5 M concentration.; type: functional; details: Homo sapiens
In short: (§1)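 ER-negative BT-20 cells were seeded at 40000/well in phenol-red-free MEM-based medium and exposed to compound (3–10 µM) for 5 or 6 days, with medium renewed every 2 days. DNA content was read in triplicate wells as % of vehicle control. Values are given as the IC30 and as % inhibition at 10^-5 M.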

MCF7 [5] = assay: Inhibitory activity against proliferation of MCF-7 cells in presence of 10e-6 M concentration of [3H]- estradiol (E2); type: functional; details: Homo sapiens
MCF7 [6] = assay: Percent of effective dose for […] against proliferation of MCF-7 cells.; type: functional, Homo sapiens
In short: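 MCF-7 cells were kept 6 days in phenol-red-free MEM-based medium with 5% dextran-charcoal-stripped FCS, then seeded at 10000 cells/well. After 1 day they got test compound (10 pM to 1 µM) without E2, or vehicle (0.2% ethanol); medium was renewed every 2 days. DNA was assayed after 8–10 days in triplicate wells. % agonist = (TPE−control)/(E2−control)×100, from the EC50 or the maximum response.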

BT-20 [7] = assay: Inhibitory activity against proliferation of BT-20 cells in presence of TPE at 10e-5 M concentration.; type: functional; details: Homo sapiens; in short: as §1
[8] = target: T1, Anti-estrogen binding site (AEBS) (Homo sapiens) (UniProt Q15125+Q9UBM7); assay: Relative binding affinity for antiestrogen binding site (AEBS) of calf uterus cytosol; type: tissue-based
In short: (§2)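 Calf uterus was homogenized in TED buffer (10 mM Tris-HCl, 1.5 mM EDTA, 1 mM DTT, pH 7.4) and spun at 12000 g for 1 h at 0–4 °C. […] Free ligand was removed with dextran-charcoal, and bound ligand was counted by scintillation. RBA was taken from the 50% displacement concentration.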

[9] = target: T1, Anti-estrogen binding site (AEBS) (Homo sapiens); assay: Relative binding affinity for antiestrogen binding site (AEBS) of calf uterus 2 hr incubation at 0C; type: tissue-based; in short: as §2
MCF7 [10] = assay: Effective dose for [3H]- estradiol against proliferation of MCF-7 cells; type: functional, cell-based; details: Homo sapiens
[11] = target: T2, Estrogen receptor (Bos taurus) (UniProt Q9XSB5+P49884); details: Uterus; Cytosol
[12] = target: T2, Estrogen receptor (Bos taurus); details: Uterus; Cytosol; remark: listed apart in the source
[13] = target: T2, Estrogen receptor (Bos taurus); assay: Selectivity for relative binding affinity against estrogen receptor in at 2 hrs and 5 hr in calf uterus cytosol; type: protein assay
In short: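 Calf uterine cytosol (TED buffer, pH 7.4; 180000 g, 1 h) was incubated with 1 nM [3H]E2 and competitor (0.3 nM–10 µM, 1% ethanol), either 2 h at 0 °C or 5 h at 25 °C. Bound ligand was separated with dextran-charcoal and counted by scintillation. RBA came from the concentration giving 50% displacement relative to E2. The value is the ratio of the 25 °C RBA to the 0 °C RBA.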

| SMILES | Inhibition (MCF7 [1]) [%] | Inhibition (MCF7 [2]) [%] | IC50 (MCF7 [3]) [µM] | inhibition at 10 µM (BT-20 [4]) [%] | IC30 (MCF7 [5]) [µM] | Agonism (MCF7 [6]) [%] | IC30 (BT-20 [7]) [µM] | relative binding affinity (RBA) ([8]; Bos taurus) | RBA ([9]; Bos taurus) | EC50 (MCF7 [10]) [nM] | relative binding affinity (RBA) [8] | RBA [9] | RBA1 [11] | RBA2 [12] | Selectivity [13] |
| --- | --- | --- | --- | --- | --- | --- | --- | --- | --- | --- | --- | --- | --- | --- | --- |
| CC/C(=C(\c1ccccc1)c1ccc(OCCN(C)C)cc1)c1ccccc1 [TAMOXIFEN] | 90 | 49 | 0.219 | 56 | 6.5 | 21 | 5.7 | 100 | 100 | 0.11 |  |  |  |  |  |
| CCC(=C(c1ccc(O)cc1)c1ccc(OCCN(C)C)cc1)c1ccccc1 | 100 | 81 | 0.0025 | 65 | 4 | 10 | 4.8 |  |  | 0.003 | 40 | 40 |  |  |  |
| CCN(CC)CCOc1ccc(/C(=C(\C#N)c2ccccc2)c2ccc(O)cc2)cc1 | 100 | 89 | 0.025 | 94 | 3.9 | 12 | 3.5 | 6.9 | 6.9 | 0.03 |  |  | 3.6 | 3.4 |  |
| CCN(CC)CCOc1ccc(C(=C(C#N)c2ccccc2)c2ccc(OCCN(CC)CC)cc2)cc1 | 27 | 94 | > 1 | 87 | 3.1 | 62 | 3.3 | 3.6 | 3.6 | 0.28 |  |  | 0.42 | 0.4 |  |
| CCN(CC)CCOc1ccc(/C(=C(/C#N)c2ccccc2)c2ccc(O)cc2)cc1 | 100 | 77 | 0.0046 | 57 | 4.8 | 16 | 6.4 | 27 | 27 | 0.02 |  |  | 126 | 108 | 0.85 |
| CC/C(=C(/c1ccc(O)cc1)c1ccc(OCCN(C)C)cc1)c1ccccc1 | 91 | 74 | 0.022 | 33 | 5.3 | 61 | 9.3 | 20 | 20 | 0.016 |  |  |  |  |  |
